CHRM1 agonist – activates human CHRM1 receptor; CHO-K1 hM1, Fluo-8 calcium fluorescence, agonist mode; 0% DMSO, 100% acetylcholine EC100; activation, % at 3 µM; AID 588814; P11229; actives 0.33% (n = 360,000);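 active = activation above the run's mean compound activation plus 3 SD, cut at about 16% in these data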;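 note: peak over basal fluorescence ratio within a 140 s kinetic read after compound addition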
TAAR1 antag – antagonists of human TAAR1. inhibition, % at 3 µM. actives 1.5% (n = 360,000). Q96RJ0. CHO RD-HGA16 TAAR1, Fluo-8 calcium fluorescence, antagonist;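 active = inhibition above a per-plate cutoff, the mean inhibition of test compounds on that plate plus 3 SD, cut at about 49% in these data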;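 note: 0% = DMSO plus EC80 beta-PEA response and 100% = DMSO alone without agonist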
Target sequence (Q96RJ0 whole entry, looked up): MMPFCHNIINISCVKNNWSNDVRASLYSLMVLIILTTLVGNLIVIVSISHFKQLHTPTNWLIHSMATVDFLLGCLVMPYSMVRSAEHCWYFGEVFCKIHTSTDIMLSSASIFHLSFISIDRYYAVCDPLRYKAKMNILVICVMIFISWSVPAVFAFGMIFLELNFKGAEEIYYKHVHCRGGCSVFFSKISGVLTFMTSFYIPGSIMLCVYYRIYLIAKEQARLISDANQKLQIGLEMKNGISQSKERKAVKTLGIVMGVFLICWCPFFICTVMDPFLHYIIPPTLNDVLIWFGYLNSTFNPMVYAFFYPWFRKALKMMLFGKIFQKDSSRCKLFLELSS
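Test system: hTAAR1-expressing CHO RD-HGA16 cells, Gα16-coupled; Probe or stimulus: EC80 β-phenethylamine stimulus; Compound dosing: single nominal final test compound concentration of 3 µM; Timing: 140 s kinetic read after compound, 140 s after agonist; Signal: Fluo-8 calcium-sensitive fluorescence; Measure: % inhibition of agonist calcium response; Controls: DMSO and EC80 PEA controls.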
TAAR1 ag – agonists of human TAAR1; actives 0.99% (n = 360,000); CHO RD-HGA16 TAAR1, Fluo-8 calcium fluorescence; vehicle wells 0%, saturating PEA agonist 100%; Q96RJ0; activation, % at 3 µM;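 active = activation above the mean activation of all test compounds in the run plus 3 SD, cut at about 38% in these data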
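Test system: RD-HGA16 (CHO) cells co-expressing Gα16 and hTAAR1 | Doses: Single dose, 3 µM | Schedule: 17-24 h seeding, 75 min 37 °C dye, 30 min RT | Evaluation: % activation from peak over basal fluorescence ratio, DMSO-to-PEA scaled | Technique: Kinetic Fluo-8 calcium fluorescence | Benchmarks: Low control DMSO, high control PEA (EC100)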
M1 PAM – human CHRM1 positive allosteric modulation; P11229; CHO-K1 hM1, Fluo-8 calcium fluorescence, ACh EC20; 0% = ACh EC20, 100% = maximal ACh; activation, % at 3 µM; actives 0.088% (n = 360,000); AID 588819; in the data active = activation above about 19%, passing the limit was not always enough
M1 antag – antagonists of human M1 muscarinic receptor; actives 1.3% (n = 360,000); inhibition, % at 3 µM; AID 588852; CHO-K1 hM1, Fluo-8 calcium fluorescence, ACh EC80 antagonist;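 active = percent inhibition above its own plate's cutoff, namely the mean of that plate's compound wells plus 3 SD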;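 note: peak over basal fluorescence ratio during 140 s after agonist addition; 0% = ACh EC80 plus DMSO and 100% = DMSO alone without agonist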
TAAR1 nonsel count – nonselective antagonist in TAAR1 antagonist counter-screen. counterscreen cell line, calcium fluorescence, antagonist mode. actives 77% (n = 2,400). shares compounds with TAAR1 antag. inhibition, % at 3 µM; in the data active = inhibition above about 22%;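 note: CHO-Ga16 host cells stimulated with ATP at an EC80 level; 0% = agonist EC80 plus vehicle and 100% = vehicle without agonist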
TAAR1 antag conf – confirmation of human TAAR1 antagonists. shares compounds with TAAR1 antag. TAAR1-expressing cells, fluorescence antagonist read-out. inhibition, % at 3 µM. actives 40% (n = 2,400). AID 651785; in the data active = inhibition above about 49%;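 note: CHO-Ga16 host cells challenged with agonist PEA near its EC80; 0% = agonist at EC80 plus vehicle and 100% = vehicle with no agonist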
Ga16 nonsel ag – nonselective Ga16 agonism, counter-screen; activation, % at 3 µM; Ga16-expressing cells, calcium fluorescence, agonist counterscreen; shares compounds with TAAR1 antag; actives 18% (n = 2,400); in the data active = activation above about 12%;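 note: 0% = vehicle wells and 100% = saturating stimulus response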
TAAR1 ag counter – activates human TAAR1 in antagonist counter-screen; shares compounds with TAAR1 antag; hTAAR1 cell line, fluorescence activation, agonist mode; activation, % at 3 µM; actives 2% (n = 2,400); AID 651955; in the data active = activation above about 37%;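 note: CHO cells stably expressing TAAR1 with calcium dye readout; 0% = DMSO vehicle and 100% = full agonist response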
* = called active by the depositor; / = no result shown. The list is not random: actives were taken first. Their share in the collection is about 3.4%.

SMILES	CHRM1 agonist	TAAR1 antag	TAAR1 ag	M1 PAM	M1 antag	TAAR1 nonsel count	TAAR1 antag conf	Ga16 nonsel ag	TAAR1 ag counter
Cc1ccc2nc(C(F)(F)F)c(C#N)c(N)c2c1	-8	-3	9	3	-4	/	/	/	/
Cc1ccccc1CN1C(=O)CSCC1(C)C(=O)Nc1ccc2c(c1)OCCO2 (stereo unspecified)	/	1	0	/	/	/	/	/	/
O=C(CN1C(=O)C2CC=CCC2C1=O)Nc1nc(-c2ccc(F)c(F)c2)cs1 (stereo unspecified)	1	73*	27	-15	25	31*	55*	14*	19
COc1ccc(NC(=O)CN(c2ccc(OC)cc2)S(=O)(=O)c2ccc(OC)c(OC)c2)cc1	-2	51*	18	-1	-5	23*	34	6	3
C[C@@H]1ON(C)[C@H]2C[C@H]3c4[nH]c5c(-c6ccc(F)cc6)cccc5c4CCN3C(=O)[C@@H]12	/	21	3	/	/	/	/	/	/
C=CCC[C@@H](Cc1ccc(F)cc1)C(=O)OC[C@H]1CCCN1C(=O)[C@@H](CC=C)CC(=O)N[C@H](CO)Cc1ccccc1	-4	67*	18	-3	8	29*	53*	7	7
CCN1C(=O)c2cccc3c(S(=O)(=O)N(C(=O)c4cccnc4)c4ccc(OC)cc4)ccc1c23	-5	67*	14	-8	12	31*	54*	8	9
CC(=O)Nc1ccc(NS(=O)(=O)c2ccc(-c3cnc(C4CC4)o3)cc2)cc1	-3	-16	8	-5	15	/	/	/	/
O=C(Nc1ccc(F)c(Cl)c1)NC1CC1	-5	105*	2	-4	11	-5	2	10	15
C[C@@H]1CN([C@H](C)CO)S(=O)(=O)c2ccc(C#Cc3ccccc3F)cc2O[C@H]1CN(C)C(=O)c1ccc2c(c1)OCO2	5	73*	34	-11	27*	34*	59*	12*	17
O=C(c1cc(-c2ccccc2Cl)nc2ccccc12)N1CCN(c2ccccc2O)CC1	-1	59*	14	-2	12	22*	36	7	6
Cc1cc(C)c2nc(NNC(=O)c3cc(-c4cccs4)nc4ccccc34)sc2c1	-1	56*	16	-5	8	35*	50*	11	9
Cc1ccc(-n2c(-c3cnccn3)n[nH]c2=S)c(Br)c1	-2	104*	-3	4	16	8	-6	7	8
CC1=NOC(=O)/C1=C\c1ccc(-c2ccc(Cl)cc2Cl)o1	-2	53*	14	9	-22	79*	72*	29*	25
CSc1ccc(Oc2cccc3c2S(=O)(=O)N(C2CC2)C[C@@H](COCc2ccccc2)O3)cc1C	/	-9	3	/	/	/	/	/	/
Cc1ccccc1C(C(=O)NCc1ccccc1)N(Cc1ccco1)C(=O)c1ccccn1 (stereo unspecified)	3	50*	21	-2	16	27*	46	8	12
Cc1cccc2nc(-c3ccccc3)c(-c3ccc(CN4CCC(n5cc(-c6ccccc6)[nH]c5=O)CC4)cc3)nc12	/	-9	2	/	/	/	/	/	/
COc1ccccc1-c1cccc(-c2nc(C(=O)Nc3nccs3)cc3c2[C@H](CCO)N(C(C)=O)C3)c1	/	71*	7	/	/	30*	51*	7	5
O=c1c2cc(F)ccc2sn1-c1ccc(F)cc1	5	/	/	-4	15	/	/	/	/
CC1CCC(C(C)C)C(OC(=O)CSc2nccc(=O)[nH]2)C1 (stereo unspecified)	-7	13	10	-7	13	/	/	/	/

Screening data deposited in PubChem BioAssay by The Scripps Research Institute Molecular Screening Center.
